Experimental data taken from paper PMC6605687 (The Journal of General Physiology, 2019).
Positions count from the first letter of the chain named. Entries after “also recorded” stand apart in the source; their conditions may differ. Where two headings read alike, the source gives them in different places.

Tests used:
Format in all cases: cell-based
[1] = molecular target: T1, rat P2X2 receptor (rP2X2R) WT (Rattus norvegicus, UniProt P49653); conditions: for Apparent affinity / potency (in words) / Efficacy (in words) / Macroscopic currents elicited (in words): WT P2X2Rs; for Apparent affinity / potency (in words) / Efficacy (in words): compared with ATP; for Imax agonist/Imax ATP (%): maximal current compared to that elicited by 1 mM of ATP, same cell; for Macroscopic currents elicited (in words): concentrations of up to 1 mM; for Fold increase in EC50 (reduced apparent affinity) compared with ATP: agonist versus ATP; for Reduction in efficacy: relative to ATP
T1 sequence (P49653 1-472): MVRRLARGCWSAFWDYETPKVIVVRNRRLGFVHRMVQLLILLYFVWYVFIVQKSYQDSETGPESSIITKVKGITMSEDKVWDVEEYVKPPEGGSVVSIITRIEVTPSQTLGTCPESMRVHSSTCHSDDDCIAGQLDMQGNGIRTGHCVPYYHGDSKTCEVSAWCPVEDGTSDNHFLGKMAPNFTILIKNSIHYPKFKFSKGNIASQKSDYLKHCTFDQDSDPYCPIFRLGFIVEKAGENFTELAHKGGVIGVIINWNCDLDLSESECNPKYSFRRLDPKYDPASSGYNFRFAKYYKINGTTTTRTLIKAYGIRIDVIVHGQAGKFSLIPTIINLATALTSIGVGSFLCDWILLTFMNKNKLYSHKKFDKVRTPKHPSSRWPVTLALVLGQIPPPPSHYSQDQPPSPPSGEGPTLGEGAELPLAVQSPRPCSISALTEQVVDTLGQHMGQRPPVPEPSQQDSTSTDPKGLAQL
Method in brief: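 Collagenase-digested Xenopus oocytes were injected with WT rP2X2 mRNA (30 ng) and kept in L-15 at 18°C. Two-electrode voltage clamp was done 1–2 days later at −40 mV in ND96 (pH 7.4). Agonists were freshly dissolved in ND96 at pH 7.4. Responses were normalised to 1 mM ATP current in the same cell, and Hill fits gave EC50 and nH. Relative efficacy is the agonist maximal current versus 1 mM ATP. Results are mean ± SEM, compared by one-way ANOVA with Dunnett's test.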

[2] = molecular target: T2, rP2X2-3T receptors (Rattus norvegicus, UniProt P49653, C348T/C430T/C9T); test: Single channel outside-out patch-clamp recordings, HEK-293 cells; conditions: agonist 1 µM, mean ± SEM
T2 sequence (P49653 1-472 C9T/C348T/C430T): T1 sequence (P49653 1-472) with C9T, C348T, C430T
Method in brief: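 HEK-293 cells were co-transfected by calcium phosphate with rP2X2-3T DNA plus GFP DNA to mark transfected cells, then recorded within 24 h. Outside-out patches were held at −120 mV. Pipette contained 147 NaF, 10 EGTA and 10 HEPES (mM, pH 7.3). Agonist at 1, 10 or 100 µM in extracellular saline (pH 7.3) was applied by fast perfusion for 10 s per 12-s sweep, at 1-min intervals. Amplitudes came from Gaussian fits to all-points histograms, with 2–5 sweeps averaged per patch.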

[3] = molecular target: T3, rP2X2 Val70Vah (Rattus norvegicus, UniProt P49653); test: Two-electrode voltage clamp, oocytes expressing rP2X2 Val70Vah
T3 sequence (P49653 1-472): T1 sequence (P49653 1-472)

[4] = molecular target: T4, rP2X2 Thr184Val (Rattus norvegicus, UniProt P49653, T184V); test: Two-electrode voltage clamp, oocytes expressing rP2X2 Thr184Val
T4 sequence (P49653 1-472 T184V): T1 sequence (P49653 1-472) with T184V
Method in brief: (§1)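 Mutations were made by site-directed mutagenesis. Xenopus oocytes were injected with rP2X2 mRNA and incubated in L-15 at 18°C. Two-electrode voltage clamp was done 1–2 days later at −40 mV under ND96 perfusion (pH 7.4). ATP concentration-response currents were normalised and fitted to a one-component Hill equation for EC50 and Hill coefficient. Results are mean ± SEM, tested by one-way ANOVA with Dunnett's test against WT.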

[5] = molecular target: T5, rP2X2 Ile185Vah (Rattus norvegicus, UniProt P49653); test: Two-electrode voltage clamp, oocytes expressing rP2X2 Ile185Vah; conditions: Ile185Vah, mean ± SEM
T5 sequence (P49653 1-472): T1 sequence (P49653 1-472)
Method in brief: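 The backbone ester was introduced by nonsense suppression. TAG-mutant rP2X2 mRNA was co-injected into Xenopus oocytes with tRNA enzymatically aminoacylated with 2-hydroxyisovaleric acid. Uncharged tRNA co-injection served as the negative control. After incubation at 18°C, two-electrode voltage clamp was done at −40 mV in ND96 (pH 7.4). ATP concentration-response data were normalised and Hill-fitted for EC50 and nH, given as mean ± SEM.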

[6] = molecular target: T6, rP2X2 Thr184Ser (Rattus norvegicus, UniProt P49653, T184S); test: Two-electrode voltage clamp, oocytes expressing rP2X2 Thr184Ser
T6 sequence (P49653 1-472 T184S): T1 sequence (P49653 1-472) with T184S
Method in brief: as §1

[7] = molecular target: T7, rP2X2 Ile185Val (Rattus norvegicus, UniProt P49653, I185V); test: Two-electrode voltage clamp, oocytes expressing rP2X2 Ile185Val
T7 sequence (P49653 1-472 I185V): T1 sequence (P49653 1-472) with I185V
Method in brief: as §1

[8] = WT rP2X2R, Xenopus oocytes, −40 mV, mean ± SEM

| Structure (SMILES) | EC50 [1] [µM] | nH (Hill coefficient) ([1]; WT rP2X2R, mean ± SEM) | Imax agonist/Imax ATP (%) ([1]; WT rP2X2R) | Fold increase in EC50 (reduced apparent affinity) compared with ATP ([1]; WT rP2X2R) | Apparent affinity / potency (in words) [1] | Efficacy (in words) [1] | other results |
| --- | --- | --- | --- | --- | --- | --- | --- |
| Nc1ncnc2c1ncn2[C@H]1C[C@H](O)[C@@H](COP(=O)(O)OP(=O)(O)OP(=O)(O)O)O1 [C2′-dATP, 2′-deoxyadenosine-5′-triphosphate] | > 300 | – | – | – | – | – | – |
| Nc1ncnc2c1ncn2[C@@H]1O[C@@]2(COP(=O)(O)OP(=O)(O)OP(=O)(O)O)CO[C@@H]1[C@@H]2O [LNA-ATP, locked nucleic acid–ATP] | – | 1.8 ± 0.1 | 66 ± 1 | – | apparent affinity indistinguishable from ATP; also recorded: ATP-like apparent affinity | significantly reduced efficacy; also recorded: only a minor decrease in efficacy | EC50 [1, 8]: 27 ± 1 µM; SDopen (SD of the open state amplitude) [2]: 1.03 ± 0.1; Unitary current ([2]; outside-out patch, −120 mV): −3.58 ± 0.4 pA |
| Nc1ncnc2c1ncn2[C@@H](CO)O[C@@H](CO)COP(=O)(O)OP(=O)(O)OP(=O)(O)O [UNA-ATP, unlocked nucleic acid–ATP] | – | – | – | – | – | – | Macroscopic currents elicited (in words) [1]: failed to elicit macroscopic currents; also recorded: does not elicit macroscopic current responses; also recorded: did not act as an agonist |
| Nc1ccn([C@@H]2O[C@H](COP(=O)(O)OP(=O)(O)OP(=O)(O)O)[C@@H](O)[C@H]2O)c(=O)n1 [CTP, Cytidine 5′-triphosphate] | 370 ± 30 | – | 105 ± 4 | – | – | did not alter efficacy; also recorded: ATP-like efficacy | nH (Hill coefficient) ([3]; Val70Vah): 2.6 ± 0.1; Fold increase in EC50, Val70Vah versus WT ([3]; Val70Vah compared with WT): fivefold; EC50 ([3]; Val70Vah, mean ± SEM): 2000 µM; EC50 [4]: 11700 µM; Fold increase in EC50 (reduction in sensitivity), Thr184Val versus WT ([4]; Thr184Val compared with WT): ~30 fold; EC50 [5]: 1100 µM; EC50 [6]: 156 ± 30 µM; EC50 [7]: 144 ± 30 µM |
| Nc1ncnc2c1ncn2[C@H]1CC[C@@H](COP(=O)(O)OP(=O)(O)OP(=O)(O)O)O1 [C2′-C3′-ddATP, 2′,3′-dideoxyadenosine-5′-triphosphate] | – | – | – | – | even less potent agonist; also recorded: further decreased apparent affinity and efficacy | – | – |
| O=P(O)(O)OP(=O)(O)OP(=O)(O)OC[C@H]1O[C@@H](n2cnc3c(O)ncnc32)[C@H](O)[C@@H]1O [ITP, Inosine 5′-triphosphate] | – | – | – | – | – | – | Macroscopic currents elicited (in words) [1]: failed to evoke any currents |
| Nc1ncnc2c1ncn2[C@@H]1O[C@H](COP(=O)(O)OP(=O)(O)OP(=O)(O)O)[C@@H](O)[C@@H]1O [Ara-ATP, Ara-adenosine 5′-triphosphate] | – | – | – | – | lower apparent affinity than ATP | greatly reduced efficacy | EC50 [1, 8]: > 100 µM |

Second part, led by results:

| EC50 [1] [µM] | nH (Hill coefficient) ([1]; WT rP2X2R, mean ± SEM) | Imax agonist/Imax ATP (%) ([1]; WT rP2X2R) | Fold increase in EC50 (reduced apparent affinity) compared with ATP ([1]; WT rP2X2R) | Structure (SMILES) | Apparent affinity / potency (in words) [1] | Efficacy (in words) [1] | other results |
| --- | --- | --- | --- | --- | --- | --- | --- |
| 12000 | – | – | 400 fold | O=c1ccn([C@@H]2O[C@H](COP(=O)(O)OP(=O)(O)OP(=O)(O)O)[C@@H](O)[C@H]2O)c(=O)[nH]1 [UTP, uridine 5′-triphosphate] | – | significantly reduced efficacy | – |
| 83 ± 4 | 2.6 ± 0.1 | 67 ± 2 | threefold | Nc1ncnc2c1ncn2[C@@H]1O[C@H](COP(=O)(O)OP(=O)(O)OP(=O)(O)O)C[C@H]1O [C3′-dATP, 3′-deoxyadenosine-5′-triphosphate] | – | – | Reduction in efficacy ([1]; WT rP2X2R): ~30% |
| 52 ± 6 | 2.1 ± 0.1 | 60 ± 2 | twofold | Nc1ncnc2c1ncn2[C@@H]1O[C@H](COP(=O)(O)OP(=O)(O)OP(=O)(O)O)[C@@H](O)[C@H]1F [C2′-F-dATP, 2′-fluoro-2′-deoxyadenosine-5′-triphosphate] | – | – | Reduction in efficacy ([1]; WT rP2X2R): ~40% |
